Results reported in ChEMBL document CHEMBL2150978, “Phosphorodiamidates as a promising new phosphate prodrug motif for antiviral drug discovery: application to anti-HCV agents” (J Med Chem, 2011).

Legend:
Liver [1] = assay: Cmax in Sprague-Dawley rat liver assessed as 2'-C-methyl guanosine triphosphate level at 10 mg/kg, po up to 24 hrs by LC-MS/Ms analysis; assay type: ADME, organism-based; parameters: dose 10 mg/kg, route oral; conditions: in vivo
In short: (§1)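 Male Sprague-Dawley rats dosed orally by gavage at 10 mg/kg in 95% Capmul MCM/5% Tween 80. Livers collected terminally at eight time points up to 24 h and snap-frozen in liquid nitrogen. Liver 2′-C-methylguanosine triphosphate quantified by LC-MS/MS, linear over 100−4000 ng per gram of tissue (r² ≥ 0.99, ≥85% accuracy, ≤2% CV).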

Liver [2] = assay: Tmax in Sprague-Dawley rat liver assessed as 2'-C-methyl guanosine triphosphate level at 10 mg/kg, po up to 24 hrs by LC-MS/Ms analysis; assay type: ADME, organism-based; parameters: dose 10 mg/kg, route oral; conditions: in vivo; in short: as §1
[3] = Drug metabolism in acetone-d6 and TRIZMA buffer at pH 7.4 assessed as (S)-2-((((2R,3R,4R,5R)-5-(2-amino-6-methoxy-9H-purin-9-yl)-3,4-dihydroxy-4-methyltetrahydrofuran-2-yl)methoxy)oxidophosphorylamino)propanoate level at 6.94 ppm at pH 7.4 after 1 hr by 31P NMR in presence of carboxypeptidase Y; assay type: physicochemical; conditions: pH 7.4, 1 h
In short: (§2)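 Compound (about 5 mg) in 200 μL acetone-d₆ plus 400 μL Trizma buffer pH 7.4. Baseline ³¹P NMR recorded, then 0.3−0.5 mg carboxypeptidase Y in 200 μL Trizma pH 7.4 added. Processing followed by ³¹P NMR kinetics. A buffer phosphate impurity peak stays constant throughout.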

[4] = Stability in citric acid-HCl buffer at pH 2 incubated for 14 hrs at 37 or 47 degC by [31P] NMR spectroscopy; assay type: physicochemical; conditions: pH 2, 14 h
In short: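 Compound in citric acid−HCl buffer pH 2, held at 37 or 47 °C and monitored by ³¹P NMR over 14 h.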

[5] = Drug metabolism in acetone-d6 and TRIZMA buffer at pH 7.4 assessed as (S)-2-((((2R,3R,4R,5R)-5-(2-amino-6-methoxy-9H-purin-9-yl)-3,4-dihydroxy-4-methyltetrahydrofuran-2-yl)methoxy)oxidophosphorylamino)propanoate level at 6.95 ppm at pH 7.4 after 1 hr by 31P NMR in presence of carboxypeptidase Y; assay type: physicochemical; conditions: pH 7.4, 1 h; in short: as §2
[6] = Cytotoxicity against human HuH7 cells after 3 days; assay type: cell-based, Huh-7
In short: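 Huh7 replicon cells seeded at 2 × 10⁴ per well one day before dosing. Four-fold serial dilutions in growth medium, no-drug controls on each plate. Incubated 3 days at 37 °C, 5% CO₂. Viability read by CellTiter-Glo luminescence after 20 min with reagent.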

Serum = assay: Stability in human serum incubated for 12 hrs by [31P] NMR spectroscopy; assay type: ADME, cell-free
Hepatitis C virus = assay: Antiviral activity against Hepatitis C virus subtype 1b Con1 infected in human Huh7 cells assessed as inhibition of HCV replicon-encoded Renilla luciferase reporter activity after 72 hrs by HCV replicon assay; assay type: functional, organism-based, Hepacivirus hominis; conditions: Con1, Huh-7, 72 h
In short: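 Huh7 cells stably carrying a bicistronic subgenomic genotype 1b (Con1) replicon with Renilla luciferase reporter, seeded at 2 × 10⁴ cells/well the day before. Four-fold serial dilutions in growth medium, no-drug controls on each plate; 3 days at 37 °C, 5% CO₂. Luciferase reagent 20 min, then luminescence (RLU) read; EC₅₀ derived.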

[7] = Stability in phosphate buffer at pH 7 after 14 hrs by [31P] NMR spectroscopy; assay type: physicochemical; conditions: pH 7, 14 h
[8] = Stability of the compound in triethylammonium bicarbonate buffer assessed as compound decomposition at pH 11 incubated for 17 hrs at 37 degC by [31P] NMR spectroscopy; assay type: physicochemical; conditions: pH 11, 17 h
In short: (§3)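 Base stability tested at pH 8.5 and at pH 11, both at 37 °C, followed by ³¹P NMR, with pH 11 samples followed to 17 h. Half-life estimated assuming first-order decay.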

[9] = Selectivity index, ratio of CC50 for human HuH7 cells to EC50 for Hepatitis C virus subtype 1b Con1; assay type: toxicity, cell-based, Huh-7; conditions: read-out: Ratio CC50/EC50
In short: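 Huh7 cells carrying a stable bicistronic subgenomic genotype 1b (Con1) HCV replicon with Renilla luciferase reporter, 2 × 10⁴ cells per well. Four-fold serial dilutions, 3 days at 37 °C, 5% CO₂. Replicon inhibition read by luciferase luminescence (RLU) and cytotoxicity by CellTiter-Glo in the same cell line. SI taken as CC50/EC50.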

Liver [10] = assay: Clast in Sprague-Dawley rat liver assessed as 2'-C-methyl guanosine triphosphate level at 10 mg/kg, po up to 24 hrs by LC-MS/Ms analysis; assay type: ADME, organism-based; parameters: dose 10 mg/kg, route oral; conditions: in vivo; in short: as §1
[11] = Stability in phosphate buffer assessed as compound decomposition by HPLC; assay type: physicochemical
[12] = Stability of the compound in triethylammonium bicarbonate buffer assessed as compound decomposition at pH 8.5 incubated at 37 degC by [31P] NMR spectroscopy; assay type: physicochemical; in short: as §3
[13] = Stability of the compound in triethylammonium bicarbonate buffer assessed as compound decomposition at pH 11 incubated at 37 degC by [31P] NMR spectroscopy; assay type: physicochemical; in short: as §3
Liver [14] = assay: AUC (0 to t) in Sprague-Dawley rat liver assessed as 2'-C-methyl guanosine triphosphate level at 10 mg/kg, po up to 24 hrs by LC-MS/Ms analysis; assay type: ADME, organism-based; parameters: dose 10 mg/kg, route oral; conditions: in vivo; in short: as §1

Structure (SMILES): COc1nc(N)nc2c1ncn2[C@@H]1O[C@H](COP(=O)(N[C@@H](C)C(=O)OCC(C)(C)C)N[C@@H](C)C(=O)OCC(C)(C)C)[C@@H](O)[C@@]1(C)O (mixture of isomers)
- Cmax (Liver [1]): 1580 ng/g
- Tmax (Liver [2]): 8 h
- Drug metabolism [3]: Active
- Stability [4]: Stable
- Drug metabolism [5]: Active
- CC50 at 72 h [6]: > 100 µM
- Stability (Serum): Stable
- EC50 (Hepatitis C virus): 60 nM
- EC90 (Hepatitis C virus): 200 nM
- Stability [7]: Stable
- Stability [8]: Stable
- selectivity ratio [9]: > 1600
- Clast (Liver [10]): 800 ng/g
- Stability [11]: Stable
- Stability [12]: Stable
- Stability [13]: Stable
- AUCt (Liver [14]): 25147 ng·h/g
